Screening results (PubChem)
Most compounds without a hit are left out; they make up all but 2.7% or so of the library.
ARFGAP1 inh: rat ARFGAP1 inhibition | Q62848 | Arfgap1-stimulated ARF1 GTP hydrolysis, GDP FP detection | inhibition, % at 16.5 µM | 0.26% of 360,000 active | AID 651572;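 active = inhibition above a per-plate limit, mean inhibition of low control wells plus 3 SD, cut at about 25% in these data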;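 note: 0% = DMSO wells with enzyme and 100% = wells lacking Arfgap1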
Target sequence (Q62848 1-136 limits assumed): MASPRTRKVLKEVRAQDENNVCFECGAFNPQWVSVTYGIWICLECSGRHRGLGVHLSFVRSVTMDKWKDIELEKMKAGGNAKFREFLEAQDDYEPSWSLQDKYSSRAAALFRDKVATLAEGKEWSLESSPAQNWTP
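System: truncated rat Arfgap1 GAP domain / Medium: HEPES-based buffer, pH 7.5 / Also added: N-terminally truncated human ARF1-GTP substrate / Incubation: enzyme reaction 120 min at 25 °C after 20 min preincubation / Measured by: FP of antibody-bound GDP Alexa 633 tracer, ex 620/em 688 nm / Replicates: singlicate, each compound tested once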
PAFAH1B2 FP inh: PAFAH1B2 (human) inhibition | inhibition, % at 3.39 µM | AID 492953 | recombinant PAFAH1B2, FP-rhodamine activity probe, fluorescence polarization | P68402 | 1.2% of 340,000 active;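 active = inhibition above the mean of all tested compounds plus 3 SD, cut at about 24% in these data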;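 note: 0% = enzyme with DMSO and 100% = wells lacking PAFAH1B2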
pPAFAH FP inh: inhibitors of human plasma PAF acetylhydrolase (pPAFAH) | Q13093 | recombinant pPAFAH, FP-rhodamine probe fluorescence polarization | inhibition, % at 3.39 µM | 1.5% of 330,000 active | AID 463082;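 active = inhibition above the mean inhibition across the screen plus 3 SD, cut at about 25% in these data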;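 note: inhibitors block binding of the rhodamine activity-based probe so polarization drops; 0% = enzyme with DMSO and 100% = wells lacking pPAFAH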
PAFAH1B3 FP inh: inhibitors of human PAFAH1B3; Q15102; recombinant PAFAH1B3, FP-rhodamine probe, fluorescence polarization; inhibition, % at 3.39 µM; 0.28% of 340,000 active; AID 492972;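 active = inhibition above the screen-wide average of all tested compounds plus 3 SD, cut at about 25% in these data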;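 note: 0% = enzyme with DMSO only and 100% = wells lacking PAFAH1B3 protein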
ASAP1 GAP inh: ASAP1 ArfGAP inhibition. Q9ULH1. ASAP1-stimulated ARF1 GTP hydrolysis, GDP FP detection. 0.19% of 360,000 active. inhibition, % at 16.5 µM; in the data active = inhibition above about 25%;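 note: 0% = vehicle with enzyme and substrate and 100% = no enzyme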
Target sequence (Q9ULH1 325-724 limits assumed): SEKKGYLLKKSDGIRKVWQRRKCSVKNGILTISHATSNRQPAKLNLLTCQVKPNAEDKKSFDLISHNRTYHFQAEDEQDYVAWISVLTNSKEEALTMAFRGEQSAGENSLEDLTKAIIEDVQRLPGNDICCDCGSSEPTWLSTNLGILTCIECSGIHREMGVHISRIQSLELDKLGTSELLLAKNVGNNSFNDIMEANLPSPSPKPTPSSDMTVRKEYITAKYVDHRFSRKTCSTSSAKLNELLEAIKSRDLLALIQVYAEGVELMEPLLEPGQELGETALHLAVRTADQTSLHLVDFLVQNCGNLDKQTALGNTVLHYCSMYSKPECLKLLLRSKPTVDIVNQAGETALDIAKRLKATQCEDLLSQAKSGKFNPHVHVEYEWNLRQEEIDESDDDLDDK
PAFAH2 inh: inhibitors of human PAFAH2; Q99487; recombinant PAFAH2, FP-rhodamine activity probe, fluorescence polarization; inhibition, % at 3.39 µM; 0.99% of 340,000 active; AID 492956;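 active = inhibition above the mean over all tested compounds plus 3 SD, cut at about 30% in these data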;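 note: inhibitors block probe labeling of enzyme so polarization drops; 0% = enzyme with DMSO and 100% = wells lacking PAFAH2 protein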
* hit, by the source's call; . = no result given.

SMILES | ARFGAP1 inh | PAFAH1B2 FP inh | pPAFAH FP inh | PAFAH1B3 FP inh | ASAP1 GAP inh | PAFAH2 inh
O=C(COC(=O)c1ccc([N+](=O)[O-])s1)Nc1ccc(Cl)cn1 | 0.1 | 10.6 | 20.4 | 23.8 | 3.1 | 21.6
COc1cc(NC(=O)c2cc(OC)c(OC)c(OC)c2)c2ncccc2c1 | -4.3 | 26.7* | . | 10.3 | -10.1 | -1.6
COc1cccc(C(=O)OCC(=O)N2CCc3ccccc3C2)c1OC | -0.2 | . | 9.7 | . | -4.3 | .
CCOC(=O)c1cc(C#N)c(SCC(=O)c2cc(C#N)c(SC)nc2C)[nH]c1=O | -5.5 | 4.3 | 13.6 | 9.1 | 9.0 | 4.3
Cc1nnc(SCC(=O)N2CCN(S(=O)(=O)c3ccc(Cl)cc3)CC2)[nH]c1=O | 4.8 | 29.6* | -6.4 | 2.8 | -1.4 | 4.5
CN[C@H]1C[C@H]2c3[nH]c4c(-c5ccccc5)cccc4c3CCN2C[C@H]1[C@H](C)O | -5.4 | . | . | . | -6.3 | .
OCC1COC(c2ccccc2)=N1 (stereo not drawn) | 6.1 | . | . | . | 12.9 | .
O=C(O)CCCN1C(=O)/C(=C\c2ccccc2OCc2ccccc2)SC1=S | -19.3 | 11.2 | 29.0* | 10.2 | 2.4 | 15.0
O=C(C(=O)N1CCC(CNS(=O)(=O)c2ccccc2OC(F)(F)F)CC1)c1cccs1 | 1.6 | . | . | . | 2.0 | .
O=c1[nH]c(/C=C\c2cccc(Cl)c2)nc(O)c1[N+](=O)[O-] | 0.2 | 32.9* | -0.3 | 11.6 | -5.0 | 4.9
Nc1ccc(C(=O)OCCc2ccccc2)cc1 | 6.3 | 7.4 | 8.9 | 1.3 | 6.0 | 18.2
O=C(N/N=C/c1ccc[nH]1)c1cc2ccccc2cc1O | 0.6 | 7.2 | 25.2* | 21.8 | -8.2 | 9.9
CN(CC(=O)NCC(=O)Nc1ccc(F)cc1)CC(=O)Nc1ccc(Cl)c(C(F)(F)F)c1 | -4.0 | 27.8* | . | 0.2 | 6.8 | 0.4
Nc1nnc(SCC(=O)Nc2cccnc2Cl)s1 | 14.1 | 2.4 | -11.7 | 4.0 | 2.8 | 0.5
O=C(NCCO)c1cc2ccccc2cc1O | 6.3 | 1.4 | 2.8 | -4.0 | 0.1 | -3.5
O=C(Nc1cccc(NC(=O)c2c(F)cccc2F)n1)c1c(F)cccc1F | 24.8* | 4.2 | -4.8 | 10.8 | 13.7 | 13.2
O=C(N/N=C/c1ccncc1)c1cc2ccccc2cc1O | -8.2 | 4.0 | . | 4.0 | 13.5 | 5.4
CCOC(=O)c1oc2ccccc2c1CN1CCCCC1 | -4.3 | 7.4 | 4.0 | 3.4 | -7.1 | 2.8
COC(=O)c1c(C)[nH]c(C(=O)OC(C)C(=O)N(C)C2CCCCC2)c1C (stereo not drawn) | -2.7 | 3.0 | 25.7* | 6.3 | -4.4 | 1.9
Oc1c(I)cc(I)c2cccnc12 | 10.6 | 8.4 | 33.0* | 10.2 | -3.2 | 6.9
CCN(CC)C(=O)[C@H]1C[C@@H]2[C@H](C[C@@H](c3ccccc3)[C@H]1C)N(c1ccc(F)cc1)C(=O)N2CCCOc1ccccc1 | 4.1 | . | . | . | -16.1 | .
O=C(CSc1nnnn1-c1ccccc1)Nc1ncc(Cc2ccccc2Cl)s1 | 6.3 | 7.0 | -2.0 | 3.9 | -7.9 | -2.5
Cc1ccc(C(=O)N2CCC[C@@H]2C(=O)N2CCC[C@@H]2C(=O)NCc2ccccc2)cc1 | 0.1 | . | . | . | -3.8 | .
CN(C)CCN[C@H]1CCC2C3CC=C4C[C@@H](O)CC[C@]4(C)C3CC[C@@]21C (stereo partly drawn) | 1.1 | 2.9 | 1.3 | 6.3 | 4.0 | 4.7
CCC(=O)N[C@H]1C=C[C@H](CC(=O)OC)O[C@@H]1CO | 0.3 | . | . | . | 0.1 | .
SMILES | ARFGAP1 inh | PAFAH1B2 FP inh | pPAFAH FP inh | PAFAH1B3 FP inh | ASAP1 GAP inh | PAFAH2 inh
COc1ccc(C(=O)c2coc(-c3ccccc3C(=O)O)c2C(=O)O)cc1 | 3.1 | 1.7 | 0.7 | 3.4 | 3.5 | 5.7
CCOC(=O)C1Nc2ccc(C(F)(F)F)cc2C2c3ccccc3CC12 (stereo not drawn) | 11.9 | 2.5 | -7.3 | 0.4 | -2.2 | 2.3
COc1ccccc1Cc1noc(-c2cc(Cl)ccc2OC)n1 | -3.9 | 5.5 | 29.0* | 7.8 | -3.7 | 11.3
Cc1ccc(N2C3=C(C(=O)CC(C)(C)C3)C(c3cn(C)nc3C)C3=C2CC(C)(C)CC3=O)cc1 | 6.8 | 5.9 | 26.8* | 0.7 | -10.8 | 4.5
Cc1ccc(NS(=O)(=O)c2ccc(CCC(=O)NCCO)cc2)cc1 | -15.0 | 1.3 | 24.9* | 1.4 | -8.1 | 4.1
Cc1c(C(=O)OCC2CCCO2)[nH]c2c1C(=O)CC(c1ccco1)C2 (stereo not drawn) | . | 2.7 | 25.2* | 1.6 | . | 6.2
